Source: PubChem BioAssay (several laboratories)
A selection: hits, their analogues and other compounds. The true share with any hit is near 3%.
DNA FID counter: compounds displacing fluorescent DNA intercalator, primary screen, artefact control for HCV NS3 helicase inhibitor project, biochemical, FID fluorescence. DNA fluorescent intercalator displacement. inhibition, % at 7.9 µM. hit rate 0.17% among 290,000. AID 1845, 2009; in the data active = inhibition above about 37%;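 also: 0% = vehicle and 100% = reference compound; higher means more ethidium bromide displaced from hairpin DNA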
Kir21 block: inhibitors of mouse Kir2.1 inward-rectifier potassium channel. Inward rectifier potassium channel 2 (Mus musculus), P35561. HEK293-Kir2.1, FluxOR thallium flux fluorescence; active compounds read low. B-score at 10 µM. hit rate 0.85% among 310,000;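 active = fluorescence ratio B-score at or below minus 3 SD of library scores, with starting-brightness B-score within 2 SD, cut at about -4.2 in these data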;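 also: channel flux triggered by added potassium and thallium sulfate stimulus; B-score of peak minus minimum fluorescence over baseline after thallium stimulus; more negative B-score means stronger Kir2.1 block with less thallium influx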
SR-BI DiI inh: inhibitors of SR-BI mediated HDL lipid uptake, primary screen, ldlA[mSR-BI] cells, fluorescence, single point; inhibition, % at 12.5 µM; AID 488896, 2010; ldlA[mSR-BI] CHO cells, DiI-HDL uptake fluorescence, 3 h; Scavenger receptor class B member 1 (Mus musculus), Q61009; hit rate 0.96% among 320,000;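 active = mean replicate inhibition of at least 70% and a set share of replicates each scoring 70 or more; inconclusive = meets just one of the two criteria; inactive = fails both criteria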;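 also: 0% = median of neutral control wells and 100% = median of positive control wells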
Target sequence (Q61009 whole entry, looked up): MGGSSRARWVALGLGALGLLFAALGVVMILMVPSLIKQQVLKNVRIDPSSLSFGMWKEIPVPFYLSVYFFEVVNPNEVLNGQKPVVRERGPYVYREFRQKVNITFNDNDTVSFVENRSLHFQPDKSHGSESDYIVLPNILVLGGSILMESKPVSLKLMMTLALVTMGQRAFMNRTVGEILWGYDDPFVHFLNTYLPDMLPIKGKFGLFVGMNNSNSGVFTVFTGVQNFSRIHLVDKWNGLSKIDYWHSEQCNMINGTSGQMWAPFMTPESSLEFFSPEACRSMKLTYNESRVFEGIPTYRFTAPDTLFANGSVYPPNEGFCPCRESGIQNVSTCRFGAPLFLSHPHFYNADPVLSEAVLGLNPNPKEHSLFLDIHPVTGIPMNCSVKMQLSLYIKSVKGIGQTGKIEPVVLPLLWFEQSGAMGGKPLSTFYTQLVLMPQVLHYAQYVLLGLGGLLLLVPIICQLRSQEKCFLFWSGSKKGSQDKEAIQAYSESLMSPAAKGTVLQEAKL
ANO1 activ: TMEM16A chloride channel activators or potentiators, primary screen, cell-based, HTS; hit rate 0.3% among 340,000; HEK293 TMEM16A/YFP-H148Q/I152L, iodide quench fluorescence; active compounds read low; Anoctamin-1 (Mus musculus), Q8BHY3; AID 623877, 2012; B-score at 10 µM;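 active = fluorescence-ratio B-score plate-corrected deviation score at least 3 library SD below zero, with starting fluorescence score within 5 deviations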;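 also: channel opened by trigger with iodide after compound preincubation; score built on the fluorescence ratio of max minus min over baseline; more negative score means more quench and so TMEM16A activation or potentiation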
ANO1 block: TMEM16A chloride channel inhibitors, primary screen, cell-based, HTS; hit rate 1.2% among 310,000; AID 588511, 2011; HEK293 TMEM16A/YFP iodide influx fluorescence, ionomycin; normalized B-score (activity score, 25-100; higher = stronger inhibition) at 10 µM; Anoctamin-1 (Mus musculus), Q8BHY3;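 active = ratio plate-corrected score three or more library SD toward inhibition, starting fluorescence score within five deviations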;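 also: score derived from kinetic fluorescence span divided by baseline fluorescence per well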
SR-BI uptake up: activators of SR-BI mediated DiI-HDL uptake, primary screen, ldlA[mSR-BI] CHO cells, DiI fluorescence | 3 h; 100 = double the neutral-control signal | activation, % at 12.5 µM | hit rate 0.096% among 320,000 | AID 504775, 2011;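 active = mean replicate activation of at least 60% and every replicate at or above 60%; inconclusive = mean or all-replicate condition met, but not both; inactive = mean below 60% and not all replicates reaching 60%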;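 also: 0% = median plate neutral-control signal and 100% = twice that signal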
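Material: SR-BI-overexpressing, LDLR-lacking CHO cells | Dosing: Single compound concentration, delivered by pin transfer | Probe or stimulus: Labelled HDL, 10 µg/mL | Signal: Bottom-read cell fluorescence after medium removal, ex 550/em 595 nm | Schedule: 3 h, 37 °C | Evaluation: HDL uptake via cellular fluorescence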
Starred values were filed as active, the others as inactive; i = inactive; ? = inconclusive; nt = no result shown.

SMILES	DNA FID counter	Kir21 block	SR-BI DiI inh	ANO1 activ	ANO1 block	SR-BI uptake up
COc1ccc(-c2csc(NC(=O)CC(NC(C)=O)c3ccccc3)n2)cc1OC (configuration not stated)	-45	-1.1	43	i	i	-43
O=C(CN1CCCCC1)Nc1ccccc1Oc1ccccc1	-1	-5.6*	9	i	i	-9
CCn1nc(C)c(/C=N/NC(=O)c2ccc3c(c2)c(C)c(C)n3Cc2ccccc2)c1C	-25	0.04	79*	i	i	-79
CCc1cc(CC)c(/C=N/NC(N)=O)c(CC)c1	-17	-7.3*	-3	i	i	3
Clc1ccc2nc(C3CCN(Cc4ccccc4)CC3)[nH]c2c1	9	-6.8*	-36	i	i	36
NCCC(=O)N1c2ccccc2Sc2ccc(Cl)cc21	16	-4.8*	-7	i	i	7
Cc1c(C)n(C)c2ccc(C(=O)NCCN3CCOCC3)cc12	-4	-1.1	32	i	i	-32
COc1cc(/C=C(\C#N)c2nc3ccccc3[nH]2)cc(OC)c1O	12	-7	26	i	i	-26
CCn1cc(CCC(=O)NCc2ccccc2OC)c2ccccc21	-25	-6.7*	35	i	i	-35
CC(C)(C)c1cc(O)c(C(C)(C)C)cc1O	nt	0.79	nt	nt	100*	nt
CCc1ccccc1NC(=O)c1cccc(NC(=O)/C=C/c2ccco2)c1	-4	-1.1	28	i	25*	-28
CCC1(C(N)=O)CC2C=CC1C2 (configuration not stated)	nt	nt	16	i	nt	-16
CCn1ncc(/C=N\NC(=O)c2ccc3c(c2)c(C)c(C)n3Cc2ccccc2)c1C	-16	-1.6	25	i	i	-25
O=C(CSc1nc2ccc([N+](=O)[O-])cc2[nH]1)NC1CCCCCC1	1	-0.87	-3	i	100*	3
COc1cccc(OC)c1C(=O)NC(=S)Nc1cc(-c2nc3ccccc3[nH]2)ccc1Cl	-4	-0.01	54	i	i	-54
COc1cc(NC(=O)c2ccccc2F)ccc1NC(=O)c1ccccc1Cl	-8	1.4	93*	i	i	-93
CN(C)CC/C=C1/c2ccccc2Sc2c(O)cc(Cl)cc21	11	-1.9	7	i	i	-7
c1ccc(C2(CNc3ccccn3)CCCC2)cc1	1	-4.4*	10	i	i	-10
CC(Sc1nc(-c2ccccc2)cc(C(F)(F)F)n1)C(=O)N1CCOCC1 (configuration not stated)	-33	-0.16	93*	i	i	-93
CCCn1nc(C(=O)N2CCN(S(=O)(=O)c3ccc(C)c(C)c3)CC2)c2ccccc2c1=O	nt	nt	10	i	nt	-10
CC(C)(C)c1cc[n+](-c2[nH]c(=O)sc2/C=N/N=C(\[O-])c2cccnc2)cc1	-16	0.99	-12	i	i	12
C/C(=N\N1C(=O)c2ccccc2NC1c1ccccc1)c1ccccc1O (configuration not stated)	-4	0.44	85*	i	i	-85
O=C(c1cc(COc2ccc(F)cc2Cl)on1)N1CCC(c2ccncc2)CC1	-24	0.35	-3	i	25*	3
C/C(=N\Nc1ccc(Cl)c(C(=O)O)c1)c1ccc(N2CCOCC2)cc1	-3	0.69	-25	i	25*	25
OCCNNC(=S)NC1CC2C=CC1C2 (configuration not stated)	-4	0.42	-2	i	i	2
SMILES	DNA FID counter	Kir21 block	SR-BI DiI inh	ANO1 activ	ANO1 block	SR-BI uptake up
Cc1cc(N2CCCN(C)CC2)nc2cc(Cl)ccc12	13	-4.6*	1	i	i	-1
Cc1ccccc1-n1c(SCC(=O)N/N=C/C=C/c2ccccc2[N+](=O)[O-])nc2ccccc2c1=O	-22	0.14	79*	i	i	-79
CC(C)(C)NC(=O)N1CCC(CO)(Cc2ccccc2Cl)CC1	-7	0.16	-13	-6.9*	i	13
CC(=O)Nc1nc(-c2ccc3c(c2)CCN3S(C)(=O)=O)cs1	-1	0.34	63	i	i	-63
COc1cc(C(=O)O)nc(OC)n1	0	-0.19	-8	i	i	8
COc1cccc(-n2c(SCC(=O)NCCC3=CCCCC3)nc3n[nH]c(C)c3c2=N)c1	-21	-0.07	nt	nt	i	nt
NC(=S)N/N=C/c1ccc(-c2ccc(SC(F)F)cc2)o1	-1	-3.7	74*	i	i	-74
CCCCOc1ccc(C2C(C(=O)c3ccc(C)o3)=C(O)C(=O)N2CC2CCCO2)cc1 (configuration not stated)	-45	-0.8	-16	i	i	16
COc1cccc(/C=N/N2CCN(c3ccc(Cl)cc3)CC2)c1OC	-17	-0.03	5	i	i	-5
Cc1cccc(OCC(=O)N2CCN(c3nnc(-c4ccccc4)c4ccccc34)CC2)c1	-32	1.2	80*	i	i	-80
O=[N+]([O-])c1ccc(NC(=S)NCc2ccc(F)cc2)cc1	9	-1.7	6	-5*	25*	-6
COc1ccc(-c2nn(-c3ccccc3)cc2/C=N/NC(=O)c2ccc(Br)o2)cc1	-3	0.07	82*	i	100*	-82
O=C(/C=C/c1ccccc1)c1cc(Br)ccc(=O)c1O	-20	-1.7	-9	i	100*	9
Cc1c(C(=O)Nc2ccc(Nc3ccccc3)cc2)cccc1[N+](=O)[O-]	7	2.4	63	i	i	-63
COc1ccc(CC(NC(C)=O)C(=O)NC2CCN(C(=O)c3ccc([N+](=O)[O-])cc3)CC2)cc1OC (configuration not stated)	-5	-0.23	-6	i	i	6
COC(=O)C1=C(COc2ccccc2)NC(=O)NC1c1ccc2ccccc2c1 (configuration not stated)	nt	-0.68	nt	nt	i	nt
